Diaph act CS = compounds boosting diaphorase resazurin reduction – biochemical, uHTS, resorufin fluorescence, counter-screen for diaphorase-coupled primary assays, primary screen | activation factor at 20 µM | Diaphorase/resazurin coupled assay, 16 min; hits give high values; 1 = vehicle wells, 0 = NADH-free wells | AID 1229, 2008 | hit rate 0.005% among 190,000;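 active means diaphorase activity raised at least twofold by the compound at 20 µM; inactive means activation factor below 2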
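Assay system: bacterial diaphorase enzyme (C. kluyveri) / Input: enzyme 0.07 U/mL final / Medium: 50 mM HEPES pH 7.4 with 4.542 mM MgCl2, 0.005% Tween 20 / Doses: single compound dose of 20 µM, 1% DMSO final / Incubation: 16 min enzyme reaction, ambient temperature / Signal: fluorescence, excitation 544 nm and emission 590 nm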
HKDC1 inhibitor = HKDC1 hexokinase inhibitors, primary screen, biochemical, fluorescence, uHTS; Q2TB90; recombinant HKDC1, G6PDH/diaphorase resazurin coupled fluorescence; hit rate 0.16% among 340,000; inhibition, % at 20 µM;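 active means inhibition above about 35% when tested at 20 µM, limit read from the data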;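 further: plate controls were DMSO wells with enzyme for no effect and DMSO wells lacking enzyme for full effect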
Target sequence (Q2TB90 whole entry, looked up): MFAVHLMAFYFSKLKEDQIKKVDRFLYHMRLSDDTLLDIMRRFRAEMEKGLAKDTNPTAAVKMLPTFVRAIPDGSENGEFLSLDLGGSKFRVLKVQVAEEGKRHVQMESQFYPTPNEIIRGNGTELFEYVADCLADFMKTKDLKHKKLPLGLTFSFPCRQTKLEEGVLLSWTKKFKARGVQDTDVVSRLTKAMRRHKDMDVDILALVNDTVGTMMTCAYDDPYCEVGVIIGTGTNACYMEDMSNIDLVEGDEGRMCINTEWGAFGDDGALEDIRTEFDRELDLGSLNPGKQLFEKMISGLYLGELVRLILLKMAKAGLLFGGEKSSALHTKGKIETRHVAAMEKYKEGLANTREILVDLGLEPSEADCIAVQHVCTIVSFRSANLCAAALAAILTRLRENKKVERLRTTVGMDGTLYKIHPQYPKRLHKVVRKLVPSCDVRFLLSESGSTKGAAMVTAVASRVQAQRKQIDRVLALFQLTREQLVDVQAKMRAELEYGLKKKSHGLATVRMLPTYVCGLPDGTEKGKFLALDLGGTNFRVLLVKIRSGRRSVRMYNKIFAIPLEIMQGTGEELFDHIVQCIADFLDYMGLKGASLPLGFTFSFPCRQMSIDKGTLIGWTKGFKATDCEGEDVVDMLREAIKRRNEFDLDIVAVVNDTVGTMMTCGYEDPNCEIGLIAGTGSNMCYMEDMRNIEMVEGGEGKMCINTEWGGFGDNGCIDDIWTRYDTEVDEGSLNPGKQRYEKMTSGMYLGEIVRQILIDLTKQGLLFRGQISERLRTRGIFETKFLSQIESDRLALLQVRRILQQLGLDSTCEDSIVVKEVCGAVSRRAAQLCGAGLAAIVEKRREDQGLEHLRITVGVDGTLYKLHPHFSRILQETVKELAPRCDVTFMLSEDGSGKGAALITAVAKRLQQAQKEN
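Test system: Recombinant HKDC1 (HK5) hexokinase enzyme, produced in-house | Input: HKDC1 at 5 µg/mL | Buffer or medium: Tris pH 8.0 buffer with MgCl2, Tween-20, BSA, BME | Schedule: 90 min reaction incubation at room temperature, dark | Technique: Resazurin-to-resorufin fluorescence via G6PDH and diaphorase coupling, 525/613 nm | Controls: DMSO wells with and without enzyme mix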
Diaph inh CS = diaphorase inhibitors and chemical oxidizers, primary screen, counter-screen for diaphorase-coupled primary assays, biochemical, uHTS, resorufin fluorescence; diaphorase resazurin-to-resorufin fluorescence, NADH, 16 min; bacterial (C. kluyveri) enzyme, not human; inhibition, % at 20 µM; hit rate 0.69% among 190,000; AID 1217, 2008;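 active means primary screen inhibition at 20 µM above a set limit, cut at about 50% in these data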;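 further: plate controls were DMSO with full reaction for no effect and wells lacking NADH for full effect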
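System: Diaphorase enzyme from Clostridium kluyveri | Amount: Enzyme working solution with 0.14 U/mL diaphorase | Benchmarks: No-NADH positive control and DMSO neutral control | Signal: Fluorescence of resorufin formed from resazurin, Ex 544/Em 590 nm | Schedule: 16-min room-temperature incubation before reading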
PfGluPho inh = PfG6PD enzyme inhibitors, primary screen, biochemical, fluorescence intensity, uHTS; AID 504690, 2011; glucose-6-phosphate dehydrogenase-6-phosphogluconolactonase (Plasmodium falciparum 3D7); PfGluPho enzyme, NADPH resazurin-diaphorase fluorescence; inhibition, % at 20 µM; hit rate 0.78% among 350,000;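 active means inhibition reaching at least a set limit at 20 µM in the primary screen, cut at about 59% in these data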;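 further: 0% = DMSO wells with substrate and 100% = DMSO wells lacking glucose-6-phosphate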
G6PDH CS = L. mesenteroides G6PDH inhibitors, counter-screen for G6PDH-coupled screening assays, biochemical, Leuconostoc mesenteroides enzyme. glucose-6-phosphate dehydrogenase [Leuconostoc mesenteroides]. Purified L. mesenteroides G6PDH, diaphorase/resazurin coupled fluorescence, 45 min. inhibition, % at 5 µM. hit rate 0.12% among 200,000. AID 1020, 2008; in the data active means inhibition above about 50%
PfGluPho conf = PfG6PD inhibitors, hit retest, confirmation, biochemical, fluorescence intensity, single concentration. recombinant PfGluPho, NADPH-diaphorase-resazurin fluorescence. hit rate 34% among 2,400. shares compounds with PfGluPho inh. inhibition, % at 20 µM;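 active means inhibition of at least 50% at 20 µM in any single replicate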;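 further: 0% = DMSO with substrate and 100% = DMSO lacking glucose-6-phosphate substrate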
Diaph ctr 10uM = diaphorase inhibitors and chemical oxidizers, confirmation, counter-screen for P. falciparum G6PD inhibitor project, biochemical, fluorescence intensity, 10 µM NADPH; shares compounds with PfGluPho inh; diaphorase-coupled resazurin reduction, NADPH 10 uM; inhibition, % at 20 µM; hit rate 39% among 820;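 active means average inhibition reaching 50% or more with the compound at 20 µM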;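 further: resorufin red fluorescence formed as diaphorase reduces resazurin using NADPH; 0% = DMSO with enzyme and 100% = DMSO without enzyme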
Diaphorase 30uM = diaphorase inhibitors and chemical oxidizers, confirmation, counter-screen for P. falciparum G6PD inhibitor project, biochemical, fluorescence intensity, 30 µM NADPH. shares compounds with PfGluPho inh. Diaphorase/resazurin coupled assay, resorufin fluorescence. inhibition, % at 20 µM. hit rate 29% among 820. AID 504863, 2011;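 active means inhibition averaging 50% or more, tested at 20 µM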;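 further: 0% = DMSO with enzyme and 100% = DMSO wells lacking diaphorase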
The depositor's hits bear a star; x = no result shown; ! = not confirmed by another sample. This is a sample that favours compounds with a hit; in the whole collection about 1.2% have one here.

SMILES | Diaph act CS | HKDC1 inhibitor | Diaph inh CS | PfGluPho inh | G6PDH CS | PfGluPho conf | Diaph ctr 10uM | Diaphorase 30uM
C=CCNc1nc2c3ccccc3n(C(C)=O)c2s1 | 0.8 | 2.9 | 17.5 | 64.0* | 4.2 | 7.5 | x | x
COC(=O)c1c(NC(=O)C2CCCCC2)sc2c1CC(C)(C)NC2(C)C | x | -4.8 | x | 5.9 | x | x | x | x
O=C(O)C(=Cc1ccc([N+](=O)[O-])cc1)c1cccc(Cl)c1 | x | x | x | 5.8 | x | x | x | x
COc1ccc(-n2c(NN)nc3sc4c(c3c2=O)CCCC4)cc1 | 0.9 | -1.4 | 11.1 | 91.7* | 3.5 | 28.9 | x | x
COc1cc(C(C#N)N2CCC(c3ccccc3)=N2)ccc1O (configuration not stated) | x | 1.8 | x | 8.2 | x | x | x | x
Cc1nc2[nH]c(=S)[nH]c(=O)c2nc1C | x | -5.0 | x | 17.7 | x | x | x | x
CC[n+]1c(C)sc2c3ccsc3ccc21 | 0.7 | -11.5 | 33.5 | 69.8* | 1.2 | 26.9 | x | x
COc1ccc(C(=O)Nc2nnc(C(F)(F)F)s2)cc1 | 0.8 | 0.0 | 15.7 | 118.0* | 2.3 | 96.2* | 88.9* | 62.4*
CN(C)c1nc(=NCc2cccs2)ss1 | x | -27.3 | x | 60.5* | x | 49.3* | 4.5 | -4.3
Cc1ccccc1-n1sc2cc(F)ccc2c1=O | 0.9 | 4.0 | 9.8 | 113.8* | 6.1 | 114.2* | -11.5 | -24.9
Cc1cc2nc(CN(C)C(=O)C3CCC(=O)N(C4CCCC4)C3)[nH]c2cc1C (configuration not stated) | x | x | x | 13.6 | x | x | x | x
C[C@@H]1CN([C@@H](C)CO)C(=O)CCCn2nncc2CO[C@@H]1CN(C)C(=O)C1CCCCC1 | x | x | x | 8.5 | x | x | x | x
N#Cc1ccc2c(=O)n(-c3ccccc3)sc2c1 | x | x | x | 123.3* | x | 108.4* | 4.9 | -6.1
Cc1c(O)c2ccccc2n(-c2ccccc2)c1=O | x | 4.3 | x | 11.3 | x | x | x | x
COc1ccc(CCN=C(N)NS(=O)(=O)c2cc(F)ccc2OC)cc1 | x | -3.3 | x | 3.5 | x | x | x | x
O=C(N/N=C/c1cccc([N+](=O)[O-])c1)C(=O)N1CCCCCC1 | x | -1.2 | x | 80.1* | x | 57.6* | 60.1* | 47.3
CC1=C/C(=N\OS(=O)(=O)c2ccccc2)C(C)=CC1=O | 0 | 17.6 | 100.5* | 110.7* | 4.4 | 105.4* | 97.6* | 102.9*
CCCn1cc(S(=O)(=O)CC(=O)Nc2ccc(OC)cc2OC)c2ccccc21 | 0.5 | 17.2 | 48.0 | 67.2* | 19.3 | 68.0* | 42.4 | 32.7
CCc1cc(-c2n[nH]c(C)c2-c2nc3ccccc3n2C)c(O)cc1O | 0.9 | 0.6 | 11.2 | 61.1* | 19.1 | 48.6* | 28.1 | 25.9
O=C(O)c1ccc(-n2c(-c3cc(-c4ccco4)[nH]n3)n[nH]c2=S)cc1 | 0.6 | -1.7 | 37.8 | 59.1* | 4.1 | 55.8* | -3.5 | -0.6
Cc1ccc(NCC(=O)N=Nc2c(O)[nH]c3ccc([N+](=O)[O-])cc23)cc1 | x | 4.7 | x | 1.7 | x | x | x | x
CN(Cc1ccccc1)C(=O)c1[nH]cnc1C(=O)Nc1ccc(Br)cc1F | x | x | x | -2.6 | x | x | x | x
O=C1Nc2cc(C(=O)NCCCN3CCCC3)ccc2S/C1=C/c1cccc(Cl)c1 | x | x | x | 60.6* | x | 79.0* | -22.7 | -24.8
CCOC(=O)C(C)On1c(-c2ccccc2)nc2ccc([N+](=O)[O-])cc21 (configuration not stated) | 0.8 | -2.6 | 19.7 | 61.6* | 14.7 | -9.8 | x | x
O=C(Nc1ccc(N2CCOCC2)c(Cl)c1)c1ccc2c(c1)OCCO2 | x | -4.8 | x | 82.7* | 19.2 | 43.9 | x | x
SMILES | Diaph act CS | HKDC1 inhibitor | Diaph inh CS | PfGluPho inh | G6PDH CS | PfGluPho conf | Diaph ctr 10uM | Diaphorase 30uM
O=C(COc1ccccc1)NCC(=O)N/N=C/c1cc(Br)ccc1OCc1ccccc1 | 0.8 | -0.5 | 16.6 | 81.3* | 2.3 | 28.6 | x | x
CCN1CCCC1CNC(=O)c1ccc2c(c1)NC(=O)/C(=C\c1ccccc1Cl)S2 (configuration not stated) | x | x | x | 118.0* | x | 105.0* | -12.6 | -12.4
CCOC(=O)CSc1ccc(-c2nc3ccccc3[nH]2)cn1 | 0.9 | 1.4 | 11.2 | 3.7 | -6.2 | x | x | x
CSc1cnn(Cc2ccccc2)c(=O)c1SCc1ccccc1 | 0.8 | -4.3 | 16.7 | 65.5* | -3.0 | -6.4 | x | x
CCCc1ccc(OCC(=O)NNC(=O)c2cccnc2)cc1 | 1 | -10.4 | 4.9 | 9.1 | 0.6 | x | x | x
Cc1ccc(/C=C/C(=O)N2CCc3ccccc32)o1 | 0.8 | 1.8 | 21.3 | 85.0* | -0.4 | 10.0 | x | x
CCOP(=O)(OCC)C(NC(=O)/C=C/c1ccc(OC)cc1)c1ccccc1 (configuration not stated) | 0.8 | -9.6 | 15.1 | -7.7 | 11.5 | x | x | x
Cc1ccc(C(=O)Nc2ccc(Br)c(C(F)(F)F)c2)cc1 | 0.8 | -0.6 | 15.7 | 68.5* | 0.1 | 9.4 | x | x
CC(SC(=S)N(C)Cc1cccs1)C(=O)O (configuration not stated) | 1 | -12.3 | -3.5 | -18.3 | 2.2 | x | x | x
CC1(OC(=O)C2CCCC2)C(=O)C=C2C=C(c3ccsc3)N(CCc3ccccn3)C=C2C1=O (configuration not stated) | x | 24.4 | x | 69.5* | x | 39.5 | x | x
CC(C)(C)OC(=O)N(CCc1ccccc1)Cc1ccccc1OCc1ccc(NC(=O)C2CCCC2)cc1 | x | -2.6 | x | 12.0 | x | x | x | x
Cc1cc(O)c(C(C)C)cc1N=Nc1ccccc1C(=O)O | x | 1.9 | x | 5.7 | x | x | x | x
CCN(CC)c1ccc(C(=O)OCc2c(C)noc2C)cc1 | 0.8 | -4.0 | 18.9 | -16.1 | 4.1 | x | x | x
CCN(CC)Cc1c(O)ccc2c1O/C(=C\C=C\c1ccccc1)C2=O | x | 1.1 | x | 22.9 | x | x | x | x
Cc1ccccc1CS(=O)(=O)CCC(=O)NCCCN1CCN(c2ccccc2F)CC1 | 0.9 | -1.6 | 9.7 | -13.6 | 7.5 | x | x | x

From PubChem
